Measured values published in ChEMBL document CHEMBL3997769, “Discovery and preclinical evaluation of 7-benzyl-N-(substituted)-pyrrolo[3,2-d]pyrimidin-4-amines as single agents with microtubule targeting effects along with triple-acting angiokinase inhibition as antitumor agents” (Bioorg Med Chem, 2017).
Active and inactive are the calls of the source. No cut-off for these calls is given here.

Legend:
[1] = Toxicity in Balb/cJ mouse assessed as body weight loss administered once weekly measured every 2 days during compound dosing; details: in vivo
In short: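 Female BALB/cJ mice, 8 weeks old, carrying orthotopic 4T1-Luc2-GFP allografts (7,500 cells in mammary fat pad #4). IP dosing at 1 mg/kg once weekly began one week after implantation, in 5% Pharmasolve/5% Solutol HS in normal saline. Body weight was reported as percent change at day 40 from starting weight, vs untreated controls, n = 9–10, by one-way ANOVA.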

Mus musculus = experiment: Toxicity in Balb/cJ mouse implanted with luciferase/GFP-tagged mouse 4T1 cells assessed as body weight gain at 1 mg/kg, ip administered once weekly measured at day 40 post dose; assay type: organism-based; details: in vivo
4T1 [2] = experiment: Antitumor activity against luciferase/GFP-tagged mouse 4T1 cells implanted in Balb/cJ mouse assessed as reduction in lung metastasis at 1 mg/kg, ip administered once weekly by fluorescence microscopic method; assay type: functional, organism-based
In short: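 Orthotopic 4T1-Luc2-GFP allograft in the mammary fat pad of female BALB/cJ mice; IP treatment in 5% Pharmasolve/5% Solutol HS in saline began one week after implantation. At study end, lungs were excised from mice euthanized under isoflurane and imaged with a GFP-filter fluorescence dissecting microscope; GFP-positive metastases per lung counted. n = 9-10.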

4T1 [3] = experiment: Antitumor activity against luciferase/GFP-tagged mouse 4T1 cells implanted in Balb/CJ mouse assessed as reduction in primary tumor growth at 1 mg/kg, ip administered once in a week; assay type: functional, organism-based
A-431 = experiment: Cytotoxicity against human A431 cells; assay type: functional, cell-based
Chorioallantoic membrane = experiment: Antiangiogenic activity in Leghorn chicken egg chorioallantoic membrane assessed as inhibition of human VEGF-165/bFGF-induced blood vessels formation measured after 40 hrs by microscopic method; assay type: functional, tissue-based; details: Gallus gallus
[4] = Inhibition of bovine brain tubulin assembly preincubated for 15 mins followed by GTP addition measured for 20 mins by spectrophotometric method; set-up: species or system Bos taurus

IC50 [4] [µM] | SMILES | MTD at 48 h [1] [mg/kg] | Activity (Mus musculus) | Activity (4T1 [2]) | Activity (4T1 [3]) | IC50 (A-431) [µM] | IC50 (Chorioallantoic membrane) [µM]
 | COc1cccc2c1C(=O)c1c(O)c3c(c(O)c1C2=O)C[C@@](O)(C(=O)CO)C[C@@H]3O[C@H]1C[C@H](N)[C@H](O)[C@H](C)O1 [DOXORUBICIN] | 1 | Toxic | Active | inactive |  | 
> 20 | COc1ccc(Nc2nc(C)nc3c(Cc4ccccc4)cn(C)c23)cc1 |  |  |  |  | 2.3 | 8.7
